High-throughput results: PubChem BioAssay, several laboratories
Most compounds without a hit are left out; they make up all but 1.6% or so of the library.
NR2E3 ag-1: agonists of human NR2E3 nuclear receptor; Q9Y5X4; CHO-S Gal4-NCOR/VP16-NR2E3 two-hybrid, luciferase; inhibition of corepressor binding, % at 3.98 µM; 360,000 compounds, 0.35% hits; AID 602229;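 active = inhibition above the mean of all tested compounds plus 3 SD, cut at about 70% in these data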;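 also: 0% = DMSO with NR2E3 transfected cells and 100% = cells lacking NR2E3 construct; higher means lower luciferase signal from less NR2E3 corepressor binding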
NR1D1 modulator: Rev-erb alpha (human) modulation; P20393; Rev-erbα–FITC-DNA binding, fluorescence polarization, 90 min; activity, % at 10 µM; 370,000 compounds, 0.79% hits;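 active = activity above about 14%, limit read from the data; passing the limit was not always enough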;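 also: 0% = DMSO wells with 35 nM protein and 100% = DMSO wells with 750 nM protein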
PG9 binder: PG9 antibody binding by small molecule. AID 624416. 360,000 compounds, 0.43% hits. TR-FRET gp120-PG9 antibody binding. inhibition, % at 6.7 µM; in the data active = inhibition above about 8.5%
PKA-R2B act: PKA-R2B complex activation. PKA-R2B holoenzyme dissociation, Cy5-IP20 fluorescence polarization; R2B truncated from residue 108, S112A mutant; 0% DMSO only, 100% 113 µM cGMP. activation, % at 11.4 µM. 340,000 compounds, 0.079% hits;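 active = activation above a cutoff set at the mean over all compounds plus 3 SD, cut at about 18% in these data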;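 also: higher means more holoenzyme dissociation and a rise in polarization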
Target sequence (P31323 whole entry, looked up, other chains not shown, the tested form may be a part): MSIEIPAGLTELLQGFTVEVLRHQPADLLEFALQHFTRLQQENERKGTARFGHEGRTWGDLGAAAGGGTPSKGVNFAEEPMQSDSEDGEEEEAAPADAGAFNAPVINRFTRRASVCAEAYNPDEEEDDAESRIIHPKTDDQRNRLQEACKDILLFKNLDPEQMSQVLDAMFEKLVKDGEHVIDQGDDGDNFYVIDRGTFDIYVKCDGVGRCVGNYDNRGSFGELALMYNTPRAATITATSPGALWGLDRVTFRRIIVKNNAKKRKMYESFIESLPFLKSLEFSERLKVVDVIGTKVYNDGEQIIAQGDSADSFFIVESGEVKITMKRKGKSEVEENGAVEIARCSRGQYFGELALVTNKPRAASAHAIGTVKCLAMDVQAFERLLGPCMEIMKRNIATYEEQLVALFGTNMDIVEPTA
PKA-R1A activ: activators of PKA-R1A complex; PKA-R1A dissociation, Cy5-IP20 fluorescence polarization; scaled: DMSO 0%, 113 µM cGMP 100%; P00514+P68181; activation, % at 11.4 µM; 340,000 compounds, 0.083% hits;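 active = percent activation above the mean of all tested compounds plus 3 SD, cut at about 19% in these data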;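 also: higher means more PKAc released from R1A so a rise in polarization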
NR2E3 ag-2: NR2E3 (human) agonism; Q9Y5X4; GST-NR2E3/biotin-RetCOR TR-FRET, 1536-well; inhibition of corepressor binding, % at 4.78 µM; 320,000 compounds, 0.12% hits; AID 2300;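 active = percent inhibition above the cutoff of mean plus 3 SD of all tested compounds, set per screening campaign, cut at about 20% in these data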;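 also: 0% = DMSO wells and 100% = biotin wells as full block of FRET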
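Material – GST-tagged NR2E3 plus biotinylated RetCOR corepressor · Quantity – NR2E3 fusion 1.35 nM · Times – 5 h incubation at 4 °C · Medium – pH 7.5 Tris-based buffer · Technique – TR-FRET, Eu(K)-anti-GST donor, streptavidin-D2 acceptor, ex 340, em 617/671 nm · Benchmarks – high control biotin, low control 0.6% DMSO · Format – 1536-well plates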
NR1D1 mod conf: confirmation of modulators of human Rev-erb alpha DNA binding; shares compounds with NR1D1 modulator; Rev-erb alpha FITC-DNA binding, fluorescence polarization, 90 min; activation, % at 25 µM; 3,000 compounds, 61% hits;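 active = activation at or above a set limit, or at least 3 SD above the negative control mean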;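 also: 0% = 35 nM protein with DMSO and 100% = 750 nM protein high control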
RORg DNA counter: RORgamma DNA-binding activity, dose-response counter-screen | shares compounds with NR1D1 modulator | purified RORgamma protein-FITC-DNA binding, fluorescence polarization | IC50, µM | 910 compounds, 8% hits;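 active = Compounds whose fitted half-maximal concentration for disrupting protein-DNA binding is below 10 micromolar; the record names Rev-erb in its text, so the target is in doubt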
* hit, by the source's call; i = inactive; · = no result shown.

SMILES	NR2E3 ag-1	NR1D1 modulator	PG9 binder	PKA-R2B act	PKA-R1A activ	NR2E3 ag-2	NR1D1 mod conf	others
CCN(CC)c1ccc2cc(S(=O)(=O)c3ccc(Cl)cc3)c(=O)oc2c1	-9.7	17.4*	-0.1	-1.2	10.9	2.8	18.5*
Cn1c(C(=O)NC2CCCCCC2)cc2c(=O)n(C)c3ccccc3c21	-11.4	47.6*	0.0	-0.2	8.5	4.6	26.0*
CCN1CCN(Cc2ccc(NC(=O)c3cccc(-c4ccc5nc(NC(=O)C6CC6)sc5n4)c3)cc2C(F)(F)F)CC1	·	5.8	-1.7	·	·	·	·
O=c1ccc(-c2ccc(S(=O)(=O)N3CCN(c4cccc(Cl)c4)CC3)o2)n[nH]1	-8.4	75.6*	3.3	5.1	0.7	-1.5	86.3*	RORg DNA counter=i
CCC[C@H]1[C@@H](NCc2cccs2)CC[C@@]23CCCN2C(=O)CCC[C@@H]13	·	20.6*	·	·	·	·	11.4*
Cc1ccc(-n2c(SCC(=O)Nc3ccccc3-c3ccccc3)nnc2-c2cccnc2)cc1	·	-1.1	·	·	·	·	·
COCCn1c(SCC(=O)Nc2ccc(F)cc2)nc2c(oc3ccccc32)c1=O	-8.4	1.4	-0.8	-0.7	-5.2	-1.6	·
Cc1c(C(=O)Nc2ccc(Cl)cc2)c2ccccn2c1C(=O)c1ccccc1	6.0	43.3*	0.2	-2.5	-6.0	3.0	18.1*
COc1ccc(NC(=O)CCCn2cc([N+](=O)[O-])cn2)cc1	10.5	25.7*	2.0	0.2	-4.7	-1.1	-0.4
CCCCN1CCS(=O)(=O)N(Cc2cn(Cc3ccc(C)cc3)nn2)C(C(=O)OC)C1 (configuration not stated)	·	-1.4	·	·	·	·	·
CCc1nnc(NC(=O)c2oc3ccc(Br)cc3c2C)s1	-66.8	41.5*	2.2	-5.3	0.9	·	40.5*	RORg DNA counter=>40
NC(=O)c1cnn(Cc2ccc(Cl)cc2)c1N	1.6	-2.5	1.1	-2.0	-9.8	5.1	·
COC(=O)c1cc2c(c3c4cc(F)ccc4n(S(=O)(=O)c4ccc(C)cc4)c13)C(=O)N(Cc1ccc(N(C)C)cc1)C2	·	2.4	0.3	·	·	·	·
O=C1c2ccccc2/C(=C\c2ccc(O[C@@H]3CCCCO3)cc2)N1c1ccccc1	·	-5.5	-1.1	·	·	·	·
Clc1ccc(-c2nnc3n2N=C(c2ccc(-c4ccccc4)cc2)CS3)c(Cl)c1	·	2.9	·	·	·	·	·
CC(=O)N1CCc2c1cccc2S(=O)(=O)NC(CC(C)C)C(=O)Nc1ccc(Cl)c(Cl)c1 (configuration not stated)	·	-4.2	·	·	·	·	·
COC(=O)c1sc2nc(SCc3ccccc3C)n(N)c(=O)c2c1C	-10.6	107.4*	-0.9	-7.4	8.3	2.5	12.2
CCOC(=O)c1c(C)[nH]c(=S)c(C#N)c1-c1ccc(OC)cc1	0.4	-5.2	-0.2	-1.2	-3.1	14.0	·
FC(F)(F)c1cc(-c2ccco2)nc(-n2nnc3ccccc32)n1	23.1	21.1*	-3.3	2.9	5.0	6.1	1.4
Cc1ccccc1NC(=O)CSc1nc2cc3c(cc2cc1C)CCC3	0.8	102.0*	-1.6	0.5	1.0	5.1	23.4*
c1cnc2nc3c4ccccc4c4ccccc4c3nc2c1	40.0	4.5	-1.6	-3.8	-3.1	·	·
Cc1cc(-c2ccccc2)nc2oc3c(c12)NC(=O)CN(c1ccccc1)C3=O	-11.0	23.2*	-1.5	3.9	3.1	-1.3	35.0*	RORg DNA counter=1.13*
Cc1ccc(Oc2nccc(-c3ccc(Cl)cc3)n2)cc1	-51.1	47.1*	0.7	-5.3	8.3	4.1	45.6*	RORg DNA counter=>40
CNc1ccc2c3c(cccc13)C(=O)N(C)C2=O	-32.4	382.1*	-15.4	-0.7	2.6	-6.5	339.1*	RORg DNA counter=>40
O=[N+]([O-])c1ccc(N=Nc2ccc(O)cc2O)cc1	-9.7	36.7*	-8.2	-1.8	5.5	3.1	23.4*
SMILES	NR2E3 ag-1	NR1D1 modulator	PG9 binder	PKA-R2B act	PKA-R1A activ	NR2E3 ag-2	NR1D1 mod conf	others
CC(C)(C)n1nnnc1C(c1cc2cc3c(cc2[nH]c1=O)OCCO3)N1CCSCC1 (configuration not stated)	-29.1	-0.8	-0.2	-4.0	-3.0	5.5	·
CCOC(=O)C(=O)N(Nc1ccc(C)cc1)c1ccc(C)cc1	-87.9	-4.3	-1.5	-1.7	-5.2	-0.8	·
CC1CN(C(=O)N2c3ccccc3Sc3ccccc32)C(C)CC1=O (configuration not stated)	-18.3	43.8*	3.2	-0.4	-3.3	-0.4	60.4*
CCc1sc(C(=O)Nc2ccc(N3CCOCC3)cc2)cc1C	-26.1	5.4	-2.6	-8.5	3.4	·	·
CCC1CCc2c(sc(NC(=O)c3cccnc3)c2C(N)=O)C1 (configuration not stated)	-17.1	26.7*	1.2	8.7	2.3	0.3	6.1
COc1ccc(S[C@]2(C(=O)N3CCCC3)CC(=O)N(c3ccsc3)[C@@H]2c2ccc(OC)cc2)cc1	·	2.2	·	·	·	·	·
Cn1c(N)c(C(=O)CSc2nn(-c3ccc(F)cc3)c(=S)s2)c(=O)n(C)c1=O	-17.8	42.0*	-1.0	7.9	8.4	-4.1	42.4*	RORg DNA counter=>40
O=c1oc2ccccc2n1CSc1nc2ccccc2s1	-117.4	18.0*	-0.5	-4.7	-5.8	-1.8	19.7*
Cc1ccc(NC(=O)[C@@H]2CC(=O)O[C@@H]2c2ccccc2)cc1C	·	-6.8	·	·	·	·	·
c1cncc(CNc2ncnc3sccc23)c1	2.8	0.3	-0.6	2.6	4.0	0.2	·
CC(C)C[C@H]1COc2ccc(Cl)cc2S(=O)(=O)N1Cc1cn(Cc2ccc(C(F)(F)F)cc2)nn1	·	4.0	·	·	·	·	·
Cc1cc(C(=O)N2CCN(c3ncccn3)CC2)sc1-c1ccccc1	-12.0	0.3	-0.1	-11.8	-13.5	-2.5	·
CC(C)c1ccc(S(=O)(=O)c2cc3cc(Br)ccc3oc2=O)cc1	1.0	19.4*	-0.9	-1.9	-0.3	2.1	15.0
Cc1cc2cc3c(cc2nc1SCC(=O)N1c2ccccc2CC1C)OCO3 (configuration not stated)	-23.7	6.9	-4.6	5.2	1.9	0.3	·
COc1ccc2c(C)cc(SCC(=O)Nc3cccnc3Cl)nc2c1	-0.6	59.2*	1.4	-5.3	-5.5	-1.8	69.0*	RORg DNA counter=i
Cc1ccc(-c2cc(C(=O)NN3CCOCC3)c3cc(Br)ccc3n2)o1	-8.4	-0.1	2.1	-12.3	-9.1	4.5	·
